According to ChEMBL document CHEMBL1122868, “New antiallergic pyrano [3,2-g]quinoline-2,8-dicarboxylic acids with potential for the topical treatment of asthma” (1985):
The source made the active and inactive calls. No cut-off for these calls is given here.

Tests used:
Rattus norvegicus [1] = organism: Rattus norvegicus; assay: Potency ratio to that of sodium cromoglycate (1.0) using PCA test.; type: functional
Procedure, shortened: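 Passive cutaneous anaphylaxis in female rats sensitized with reaginic anti-egg albumin serum and challenged i.v. at 24 h with antigen plus Evans Blue. Compound in saline was co-injected with antigen; groups of five. Sodium cromoglycate ID50 was determined in each experiment. Potency ratio = ID50(sodium cromoglycate)/ID50(compound), with ID50s from regression lines of inhibition against log dose.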

Canis familiaris [2] = assay: Percent inhibition by dog hypotension screen assay at 10 ug/Kg per min for 15 min.; type: functional; settings: Canis lupus familiaris, 0.25 h
Rattus norvegicus [3] = organism: Rattus norvegicus; assay: Inhibitory dose by PCA test […].; type: functional; settings: read-out: ID50 (the source's name)
Procedure, shortened: (§1)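 Rat passive cutaneous anaphylaxis. Female rats (100 g) sensitized intradermally with 0.1 mL rat anti-egg albumin reaginic serum diluted in saline. After 24 h, rats were challenged i.v. with egg albumin, Evans Blue and saline, with the compound in saline given in the same injection. Reactions measured at 20 min; groups of five. ID50 taken from a log-dose regression of 20–80% inhibition.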

Canis familiaris [4] = assay: Activity index by dog hypotension screen assay at 10 ug/Kg per min for 15 min.; type: functional, Canis lupus familiaris
Rattus norvegicus [5] = organism: Rattus norvegicus; assay: Ability to inhibit histamine release from rat peritoneal mast cells.; type: functional
Monkey [6] = assay: (§2) Ability to inhibit histamine release from monkey lung lavage cells; type: functional; settings: Cercopithecidae, in Primates
Rattus norvegicus [7] = organism: Rattus norvegicus; assay: Ability to inhibit histamine release from rat peritoneal mast cells using PCA assay.; type: functional; procedure, shortened: as §1
Monkey [8] = assay: as §2; type: functional, Cercopithecidae
Rattus norvegicus [9] = organism: Rattus norvegicus; assay: Compound was evaluated to induce phosphorylation of the 78000 molecular weight mast cell protein; Active to induce phosphorylation; type: functional
Canis familiaris [10] = organism: Canis familiaris; assay: Relative activity in dog hypotension; type: functional, Canis lupus familiaris
Canis familiaris [11] = assay: Activity index was evaluated by dog hypotension screen assay at 20 ug/Kg per min for 15 min; type: functional, Canis lupus familiaris
Canis familiaris [12] = assay: Activity index was evaluated by dog hypotension screen assay at 50 ug/Kg per min for 15 min; type: functional, Canis lupus familiaris
Canis familiaris [13] = assay: Percent inhibition was evaluated by dog hypotension screen assay at 50 ug/Kg per min for 15 min; type: functional; settings: Canis lupus familiaris, 0.25 h
Canis familiaris [14] = assay: Percent inhibition was evaluated by dog hypotension screen assay at 10 ug/Kg per min for 15 min; inactive; type: functional, organism-based; settings: Canis lupus familiaris
Procedure, shortened: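 In anaesthetized beagles (pentobarbitone 30 mg/kg i.v.), hypotensive responses to a standardized bolus of sodium cromoglycate were established. Test compound was infused i.v. for 15 min, and the cromoglycate bolus was repeated at the end of the infusion and every 30 min over 3 h. Percent inhibition was expressed as area under the curve over 3 h; single experiments.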

Rattus norvegicus [15] = organism: Rattus norvegicus; assay: Ability to inhibit histamine release from rat peritoneal mast cells; type: functional

| Compound | Potency ratio (Rattus norvegicus [1]) | inhibition in vivo at 10 µg/kg/min (Canis familiaris [2]) [%] | ED50 (Rattus norvegicus [3]) [mg/kg] | Activity index (Canis familiaris [4]) | further results |
| --- | --- | --- | --- | --- | --- |
| CCCc1c2nccc(Cl)c2cc2c(=O)cc(C(=O)[O-])oc12.[Na+] | 0.2 | 48 | 5.38 | 4.8 |  |
| CCCc1c2nc(C(=O)[O-])cc(Sc3ccccc3)c2cc2c(=O)cc(C(=O)[O-])oc12.[Na+].[Na+] | 1.78 | 66 | 1.87 | 6.6 |  |
| O=C([O-])c1cc(O)c2cc3c(=O)cc(C(=O)[O-])oc3cc2n1.[Na+].[Na+] | 11.6 | 78 | 0.22 | 7.8 |  |
| CCn1c(C(=O)[O-])cc(=O)c2cc3c(=O)cc(C(=O)[O-])oc3cc21.[Na+].[Na+] | 0.16 | 76 | 10 | 7.6 |  |
| CCCc1c2oc(C(=O)[O-])cc(=O)c2cc2c(=O)cc(C(=O)[O-])n(CC)c12.[Na+].[Na+] [NEDOCROMIL SODIUM] | 1.1 | 60 | 0.95 | 6 | Potency (Rattus norvegicus [5]): 1; IC30 (Monkey [6]): 5.2 µM; Potency (Rattus norvegicus [7]): 1.1; Relative potency (Monkey [8]): 190; Potency (Rattus norvegicus [9]): Active to induce phosphorylation; Relative activity (Canis familiaris [10]): 1.9 |
| Cc1c2nc(C(=O)[O-])cc(O)c2cc2c(=O)cc(C(=O)[O-])oc12.[Na+].[Na+] | 12.7 | 66 | 0.11 | 6.6 |  |
| CCCc1c2nc(C(=O)[O-])cc(O)c2cc2c(=O)cc(C(=O)[O-])oc12.[Na+].[Na+] | 80 | 65 | 0.03 | 6.5 |  |
| CCCc1c2nc(C(=O)[O-])cc(NCC)c2cc2c(=O)cc(C(=O)[O-])oc12.[Na+].[Na+] | 13.8 | 42 | 0.18 | 4.2 |  |
| CCCc1c2nc(C(=O)[O-])cc(N)c2cc2c(=O)cc(C(=O)[O-])oc12.[Na+].[Na+] | 8.25 |  | 0.31 |  | Activity index (Canis familiaris [11]): 4.1 |
| CC=Cc1c2oc(C(=O)O)cc(=O)c2cc2c(=O)cc(C(=O)O)n(CC)c12 |  | 84 |  |  |  |
| CCCc1c2nc(C(=O)[O-])cc(N3CCCC3)c2cc2c(=O)cc(C(=O)[O-])oc12.[Na+].[Na+] | 4.13 | 57 | 0.86 | 5.7 |  |
| CCCc1c(C(=O)[O-])nc2c(CCC)c3oc(C(=O)[O-])cc(=O)c3cc2c1O.[Na+].[Na+] | 10.9 | 6 | 0.14 | 0.6 |  |
| CCCc1c2nc(C(=O)[O-])ccc2cc2c(=O)cc(C(=O)[O-])oc12.[Na+].[Na+] | 0.35 | 38 | 7.11 | 3.8 |  |
| CCCc1c2oc(C(=O)[O-])cc(=O)c2cc2c(=O)cc(C(=O)[O-])n(CCC)c12.[Na+].[Na+] | 0.43 | 28 | 3.71 | 2.8 |  |
| CCCc1c2nc(C(=O)O)cc(C)c2cc2c(=O)cc(C(=O)O)oc12 | 2.97 | 66 | 0.71 | 6.6 |  |
| CCCc1c2nc(C(=O)[O-])cc(OC)c2cc2c(=O)cc(C(=O)[O-])oc12.[Na+].[Na+] | 8.35 | 43 | 0.3 | 4.3 |  |

| Compound | Potency ratio (Rattus norvegicus [1]) | inhibition in vivo at 10 µg/kg/min (Canis familiaris [2]) [%] | ED50 (Rattus norvegicus [3]) [mg/kg] | Activity index (Canis familiaris [4]) | further results |
| --- | --- | --- | --- | --- | --- |
| CC(C)CCn1c(C(=O)O)cc(=O)c2cc3c(=O)cc(C(=O)O)oc3cc21 | 0.54 |  | 2.05 |  | Activity index (Canis familiaris [12]): 1.4; inhibition in vivo at 50 µg/kg/min (Canis familiaris [13]): 68% |
| CCCc1c2oc(C(=O)[O-])cc(=O)c2cc2c(=O)cc(C(=O)[O-])n(C)c12.[Na+].[Na+] | 6.6 | 55 | 0.21 | 5.5 |  |
| CCCc1c2nc(C(=O)[O-])cc(S(=O)(=O)c3ccccc3)c2cc2c(=O)cc(C(=O)[O-])oc12.[Na+].[Na+] | 9.9 | 39 | 0.3 | 3.9 |  |
| CCCc1c2nc(C(=O)[O-])cc(OCC)c2cc2c(=O)cc(C(=O)[O-])oc12.[Na+].[Na+] | 8.47 | 32 | 0.3 | 3.2 |  |
| CCCc1c2nc(C(=O)[O-])cc(Oc3ccccc3)c2cc2c(=O)cc(C(=O)[O-])oc12.[Na+].[Na+] | 1.75 | 68 | 1.12 | 6.8 |  |
| CCCc1c2nc(C(=O)[O-])cc(Br)c2cc2c(=O)cc(C(=O)[O-])oc12.[Na+].[Na+] | 4.62 | 48 | 0.55 | 4.8 |  |
| O=C([O-])c1cc(Cl)c2cc3c(=O)cc(C(=O)[O-])oc3cc2n1.[Na+].[Na+] | 0.72 |  | 4.23 | 0 | inhibition (Canis familiaris [14]): inactive |
| C=CCc1c2nc(C(=O)[O-])cc(Cl)c2cc2c(=O)cc(C(=O)[O-])oc12.[Na+].[Na+] | 1.09 | 21 | 2.4 | 2.1 |  |
| CCCc1c(C(=O)[O-])nc2c(CCC)c3oc(C(=O)[O-])cc(=O)c3cc2c1Cl.[Na+].[Na+] | 1.14 |  | 2.45 | 0 | inhibition (Canis familiaris [14]): inactive |
| CCCc1c2nccc(O)c2cc2c(=O)cc(C(=O)[O-])oc12.[Na+] | 0.35 |  | 6.03 |  |  |
| CCCc1c2nc(C(=O)[O-])cc(Nc3ccccc3)c2cc2c(=O)cc(C(=O)[O-])oc12.[Na+].[Na+] | 3.47 |  | 0.57 |  | Activity index (Canis familiaris [11]): 3 |
| CCCc1c2nc(C(=O)[O-])cc(SCC)c2cc2c(=O)cc(C(=O)[O-])oc12.[Na+].[Na+] | 11.1 | 59 | 0.14 | 5.9 |  |
| CCCc1c2nc(C(=O)[O-])cc(NC)c2cc2c(=O)cc(C(=O)[O-])oc12.[Na+].[Na+] | 7.13 |  | 0.22 |  | IC30 (Monkey [6]): 28.5 µM; Potency (Rattus norvegicus [15]): 6; Activity index (Canis familiaris [11]): 4; Potency (Rattus norvegicus [7]): 7.1; Relative potency (Monkey [8]): 35; Potency (Rattus norvegicus [9]): Active to induce phosphorylation; Relative activity (Canis familiaris [10]): 1.25 |
| CCCc1c2nc(C(=O)[O-])cc(Cl)c2cc2c(=O)cc(C(=O)[O-])oc12.[Na+].[Na+] |  | 72 | 1.38 | 7.2 |  |
| CCCc1c2nc(C(=O)[O-])cc(O)c2cc2c(=O)ccoc12.[Na+] | 6.5 |  | 0.78 |  |  |
| CCCc1c2nc(C(=O)[O-])cc(N(C)C(C)=O)c2cc2c(=O)cc(C(=O)[O-])oc12.[Na+].[Na+] | 0.88 |  | 4.02 |  | Activity index (Canis familiaris [11]): 1 |
